# What was measured:
# [1] = test system: Raji/VCR cell bearing BALB/c nude mice; assay: In vivo antitumor activity; settings: 10 mg/kg of VCR intravenously twice a week for 3 weeks, n=6
# [2] = In vivo tissue distribution; parameters: species or system Raji/VCR cell bearing BALB/c nude mice; settings: 10 mg/kg of VCR intravenous
# Systemic toxicity = assay type: in vivo, BALB/c nude mice; settings: tumor-bearing mice, after 3 weeks of administration
# Procedure, shortened: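 BALB/c nude mice (4–6 weeks, 18–22 g) carried subcutaneous right-flank xenografts of vincristine-resistant Raji cells (5×10^7 cells in 100 μL PBS). Mice were randomised into groups of six and dosed intravenously twice a week for 3 weeks with PBS control or test formulations (10 mg/kg drug). Body weight was recorded as a systemic toxicity read-out.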
# Raji cells = assay: In vitro cytotoxicity; assay type: cell-based, human; settings: Raji cells versus Raji/VCR cells, MTT, 72 hours
smiles,measurement,setting,value
"CC[C@]1(O)C[C@H]2CN(CCc3c([nH]c4ccccc34)[C@@](C(=O)OC)(c3cc4c(cc3OC)N(C=O)[C@H]3[C@@](O)(C(=O)OC)[C@H](OC(C)=O)[C@]5(CC)C=CCN6CC[C@]43[C@@H]65)C2)C1 [Free VCR, vincristine]",Tumor volume / tumor growth (in words),[1],not statistically different from the negative control
same,Drug distribution over time (in words),[2],rapidly reached a high level during the first few hours and reduced over time
same,Body weight (in words),Systemic toxicity,reduction in body weight
same,In vitro cytotoxicity (in words),Raji cells,higher cytotoxicity in Raji cells than Raji/VCR cells

# Source: article PMC5909786 (Drug Design, Development and Therapy, 2018)
